# According to ChEMBL document CHEMBL4842318, “A γ-lactam siderophore antibiotic effective against multidrug-resistant Pseudomonas aeruginosa, Klebsiella pneumoniae, and Acinetobacter spp” (Eur J Med Chem, 2021):
# Legend:
# [1] = tested on: Pseudomonas aeruginosa; test: Antibacterial activity against wild type Pseudomonas aeruginosa isolate PR-604 assessed as inhibition of bacterial growth by microdilution method; type: functional
# In short: (§1)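 Broth microdilution MIC in iron-depleted (Chelex resin-treated) cation-adjusted Mueller-Hinton broth, following the protocol used for siderophore-containing antibiotics. Inoculum was lowered to 6 × 10^4 cfu/mL.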
# [2] = tested on: Acinetobacter baumannii; test: Antibacterial activity against carbapenem resistant Acinetobacter baumannii isolate PR-342 assessed as inhibition of bacterial growth in presence of 20 ug/ml sulbactam by microdilution method; type: functional; conditions: dose 20 µg/ml
# [3] = tested on: Acinetobacter baumannii; test: Antibacterial activity against carbapenem resistant Acinetobacter baumannii isolate PR-326 assessed as inhibition of bacterial growth at 1:1 compound to sulbactam concentration by microdilution method; type: functional
# In short: (§2)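 Iron-depleted (Chelex-treated) cation-adjusted Mueller-Hinton broth microdilution; inoculum 6 × 10^4 cfu/mL. Test agent and sulbactam mixed 1:1 by mass and serially 2-fold diluted together. MIC in μg/mL.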
# [4] = tested on: Acinetobacter baumannii; test: Antibacterial activity against carbapenem susceptible Acinetobacter baumannii isolate PR-340 assessed as inhibition of bacterial growth in presence of 20 ug/ml sulbactam by microdilution method
# [5] = tested on: Pseudomonas aeruginosa; test: Antibacterial activity against wild type Pseudomonas aeruginosa isolate PR-636 leucine at 533 residue assessed as inhibition of bacterial growth by microdilution method; type: functional; in short: as §1
# [6] = tested on: Acinetobacter baumannii; test: Antibacterial activity against carbapenem resistant Acinetobacter baumannii isolate PR-399 assessed as inhibition of bacterial growth in presence of 20 ug/ml sulbactam by microdilution method; type: functional; conditions: dose 20 µg/ml
# [7] = tested on: Acinetobacter baumannii; test: Antibacterial activity against carbapenem resistant Acinetobacter baumannii isolate PR-387 assessed as inhibition of bacterial growth in presence of 20 ug/ml sulbactam by microdilution method; type: functional; conditions: dose 20 µg/ml
# [8] = Substrate activity at OXA-23 (unknown origin) assessed as Kcat by measuring hydrolysis by spectrophotometry; type: ADME
# [9] = tested on: Acinetobacter baumannii; test: Antibacterial activity against carbapenem resistant Acinetobacter baumannii isolate PR-325 assessed as inhibition of bacterial growth in presence of 20 ug/ml sulbactam by microdilution method; type: functional; conditions: dose 20 µg/ml
# [10] = tested on: Pseudomonas aeruginosa; test: Antibacterial activity against wild type Pseudomonas aeruginosa isolate PR-699 assessed as inhibition of bacterial growth by microdilution method; type: functional; in short: as §1
# [11] = tested on: Acinetobacter baumannii; test: Antibacterial activity against carbapenem resistant Acinetobacter baumannii isolate PR-351 assessed as inhibition of bacterial growth in presence of 20 ug/ml sulbactam by microdilution method; type: functional; conditions: dose 20 µg/ml
# [12] = tested on: Pseudomonas aeruginosa; test: Antibacterial activity against wild type Pseudomonas aeruginosa isolate PR-680 leucine at 533 residue assessed as inhibition of bacterial growth by microdilution method; type: functional; in short: as §1
# [13] = tested on: Acinetobacter baumannii; test: Antibacterial activity against carbapenem resistant Acinetobacter baumannii isolate PR-380 assessed as inhibition of bacterial growth in presence of 20 ug/ml sulbactam by microdilution method; type: functional; conditions: dose 20 µg/ml
# [14] = tested on: Pseudomonas aeruginosa; test: Antibacterial activity against Pseudomonas aeruginosa isolate PR-627 leucine at 533 residue assessed as inhibition of bacterial growth by microdilution method; type: functional
# In short: (§3)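 Broth microdilution in Chelex-treated, iron-depleted cation-adjusted Mueller-Hinton broth, following the protocol used for siderophore-containing antibiotics; inoculum lowered to 6 × 10^4 cfu/mL; MIC read as growth inhibition, in μg/mL.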
# [15] = tested on: Acinetobacter baumannii; test: Antibacterial activity against carbapenem resistant Acinetobacter baumannii isolate PR-384 assessed as inhibition of bacterial growth at 1:1 compound to sulbactam concentration by microdilution method; type: functional; in short: as §2
# [16] = Plasma concentration in SC dosed CD-1 mouse treated four times at 6 hrs interval measured after 8 hrs; type: ADME, organism-based
# In short: (§4)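 CD-1 mice dosed SC at 50 mg/kg. Plasma sampled at 0.167 to 24 h, three individual mice per time point, reported as mean and SD in ng/mL.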
# [17] = tested on: Acinetobacter baumannii; test: Antibacterial activity against carbapenem resistant Acinetobacter baumannii isolate PR-387 assessed as inhibition of bacterial growth at 1:1 compound to sulbactam concentration by microdilution method; type: functional; in short: as §2
# [18] = tested on: Acinetobacter baumannii; test: Antibacterial activity against carbapenem resistant Acinetobacter baumannii isolate PR-387 assessed as bacterial growth inhibition by microdilution method; type: functional; in short: as §3
# [19] = tested on: Acinetobacter baumannii; test: Antibacterial activity against carbapenem resistant Acinetobacter baumannii isolate PR-380 assessed as bacterial growth inhibition by microdilution method; type: functional; in short: as §3
# [20] = tested on: Acinetobacter baumannii; test: Antibacterial activity against carbapenem resistant Acinetobacter baumannii isolate PR-345 assessed as bacterial growth inhibition by microdilution method; type: functional; in short: as §3
# [21] = tested on: Pseudomonas aeruginosa; test: Antibacterial activity against wild type Pseudomonas aeruginosa isolate PR-688 leucine at 533 residue assessed as inhibition of bacterial growth by microdilution method; type: functional; in short: as §1
# [22] = tested on: Acinetobacter baumannii; test: Antibacterial activity against carbapenem resistant Acinetobacter baumannii isolate PR-351 assessed as bacterial growth inhibition by microdilution method; type: functional; in short: as §3
# [23] = tested on: Acinetobacter baumannii; test: Antibacterial activity against carbapenem susceptible Acinetobacter baumannii isolate PR-464 assessed as inhibition of bacterial growth in presence of 20 ug/ml sulbactam by microdilution method; type: functional; conditions: dose 20 µg/ml
# In short: (§5)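 MIC by broth microdilution using iron-depleted (Chelex-treated) cation-adjusted Mueller-Hinton broth and 6 × 10^4 cfu/mL inoculum. Compound serially diluted with sulbactam held constant at 20 μg/mL.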
# [24] = Substrate activity at IMP-1 (unknown origin) assessed as Kcat by measuring hydrolysis by spectrophotometry; type: ADME
# In short: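 Substrate hydrolysis (600 μM start) followed at 336 nm (Δε336 = −4362 M−1 cm−1, 0.2 cm cuvette) to completion; velocities over 10 s intervals along progress curve; Km, Vmax from double reciprocal plot, kcat = Vmax/[E].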
# [25] = tested on: Pseudomonas aeruginosa; test: Antibacterial activity against wild type Pseudomonas aeruginosa isolate PR-567 assessed as inhibition of bacterial growth by microdilution method; type: functional; in short: as §1
# [26] = tested on: Acinetobacter baumannii; test: Antibacterial activity against carbapenem resistant Acinetobacter baumannii isolate PR-423 assessed as inhibition of bacterial growth in presence of 20 ug/ml sulbactam by microdilution method; type: functional; conditions: dose 20 µg/ml
# [27] = Plasma concentration in SC dosed CD-1 mouse treated four times at 6 hrs interval measured after 4 hrs; type: ADME, organism-based; in short: as §4
# [28] = target: PDE3A (Homo sapiens, UniProt Q14432); test: Inhibition of PDE3A (unknown origin) at 30 uM
# Sequence of PDE3A (Q14432 whole entry): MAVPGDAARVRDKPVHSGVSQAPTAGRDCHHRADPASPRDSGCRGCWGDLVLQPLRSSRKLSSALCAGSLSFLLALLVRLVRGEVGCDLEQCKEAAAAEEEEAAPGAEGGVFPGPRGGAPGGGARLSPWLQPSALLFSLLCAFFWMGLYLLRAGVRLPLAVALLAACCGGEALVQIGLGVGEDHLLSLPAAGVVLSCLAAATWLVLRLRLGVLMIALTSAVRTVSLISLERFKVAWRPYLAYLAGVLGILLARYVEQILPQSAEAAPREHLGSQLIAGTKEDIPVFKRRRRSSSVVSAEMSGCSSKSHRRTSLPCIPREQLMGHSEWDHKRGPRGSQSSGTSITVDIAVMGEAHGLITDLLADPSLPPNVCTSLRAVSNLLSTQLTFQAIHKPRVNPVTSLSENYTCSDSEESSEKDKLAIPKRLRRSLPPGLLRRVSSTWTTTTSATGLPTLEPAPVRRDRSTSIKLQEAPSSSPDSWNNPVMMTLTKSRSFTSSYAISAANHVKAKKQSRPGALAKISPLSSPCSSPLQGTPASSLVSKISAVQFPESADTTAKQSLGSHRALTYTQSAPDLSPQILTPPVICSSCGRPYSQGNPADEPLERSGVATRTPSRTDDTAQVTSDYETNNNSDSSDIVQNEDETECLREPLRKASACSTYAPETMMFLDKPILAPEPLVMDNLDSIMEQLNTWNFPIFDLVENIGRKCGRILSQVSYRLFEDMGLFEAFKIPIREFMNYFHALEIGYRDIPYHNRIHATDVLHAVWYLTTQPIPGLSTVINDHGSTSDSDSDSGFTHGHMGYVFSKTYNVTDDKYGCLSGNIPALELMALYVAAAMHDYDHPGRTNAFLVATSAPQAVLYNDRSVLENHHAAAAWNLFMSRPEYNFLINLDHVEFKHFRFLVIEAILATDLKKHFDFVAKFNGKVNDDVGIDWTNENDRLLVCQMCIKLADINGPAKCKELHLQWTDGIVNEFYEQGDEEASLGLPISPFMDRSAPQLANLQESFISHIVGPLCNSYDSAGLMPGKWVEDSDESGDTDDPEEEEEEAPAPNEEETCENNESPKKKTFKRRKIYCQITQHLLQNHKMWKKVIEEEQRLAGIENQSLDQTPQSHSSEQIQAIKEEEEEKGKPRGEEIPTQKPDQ
# [29] = tested on: Acinetobacter baumannii; test: Antibacterial activity against carbapenem resistant Acinetobacter baumannii isolate PR-459 assessed as inhibition of bacterial growth at 1:1 compound to sulbactam concentration by microdilution method; type: functional; in short: as §2
# [30] = tested on: Acinetobacter baumannii; test: Antibacterial activity against carbapenem resistant Acinetobacter baumannii isolate PR-326 assessed as bacterial growth inhibition by microdilution method; type: functional; in short: as §3
# [31] = Antibacterial activity against carbapenem susceptible Acinetobacter nosocomialis isolate PR-365 assessed as inhibition of bacterial growth at 1:1 compound to sulbactam concentration by microdilution method; type: functional
# In short: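 Broth microdilution MIC in Chelex-treated, iron-depleted cation-adjusted Mueller-Hinton broth, inoculum 6 × 10^4 cfu/mL. Compound and sulbactam combined 1:1 by mass in a 2-fold dilution series.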
# [32] = tested on: Acinetobacter baumannii; test: Antibacterial activity against carbapenem resistant Acinetobacter baumannii isolate PR-459 assessed as inhibition of bacterial growth in presence of 20 ug/ml sulbactam by microdilution method; type: functional; conditions: dose 20 µg/ml
# [33] = Antibacterial activity against carbapenem susceptible Acinetobacter nosocomialis isolate PR-362 assessed as inhibition of bacterial growth in presence of 20 ug/ml sulbactam by microdilution method; type: functional; conditions: dose 20 µg/ml; in short: as §5
# [34] = Antibacterial activity against carbapenem susceptible Acinetobacter nosocomialis isolate PR-491 assessed as inhibition of bacterial growth in presence of 20 ug/ml sulbactam by microdilution method; type: functional; conditions: dose 20 µg/ml; in short: as §5
# [35] = tested on: Acinetobacter baumannii; test: Antibacterial activity against carbapenem resistant Acinetobacter baumannii isolate PR-384 assessed as bacterial growth inhibition by microdilution method; type: functional; in short: as §3
structure (smiles),measurement,setting,value
CC(C)(O/N=C(\C(=O)N[C@H]1CN2CC(C(=O)NCCN3C(=O)c4cc(O)c(O)cc4C3=O)=C(C(=O)O)N2C1=O)c1nc(N)sc1Cl)C(=O)O,MIC,[1],≤ 0.25 µg/mL
same,MIC,[2],> 16 µg/mL
same,MIC,[3],2 µg/mL
same,MIC,[4],≤ 0.25 µg/mL
same,MIC,[5],> 16 µg/mL
same,MIC,[6],≤ 0.25 µg/mL
same,MIC,[7],≤ 0.25 µg/mL
same,Kcat,[8],Nottraceable
same,MIC,[9],> 16 µg/mL
same,MIC,[10],> 16 µg/mL
same,MIC,[11],≤ 0.25 µg/mL
same,MIC,[12],> 16 µg/mL
same,MIC,[13],≤ 0.25 µg/mL
same,MIC,[14],> 16 µg/mL
same,MIC,[15],16 µg/mL
same,concentration at 8 h,[16],1200 ng/mL
same,MIC,[17],16 µg/mL
same,MIC,[18],> 16 µg/mL
same,MIC,[19],> 16 µg/mL
same,MIC,[20],> 16 µg/mL
same,MIC,[21],> 16 µg/mL
same,MIC,[22],> 16 µg/mL
same,MIC,[23],≤ 0.25 µg/mL
same,Kcat,[24],5 s⁻¹
same,MIC,[25],≤ 0.25 µg/mL
same,MIC,[26],≤ 0.25 µg/mL
same,concentration at 4 h,[27],1340 ng/mL
same,inhibition at 30 µM,[28],> 50%
same,MIC,[29],8 µg/mL
same,MIC,[30],> 16 µg/mL
same,MIC,[31],≤ 0.25 µg/mL
same,MIC,[32],4 µg/mL
same,MIC,[33],≤ 0.25 µg/mL
same,MIC,[34],≤ 0.25 µg/mL
same,MIC,[35],> 16 µg/mL
